Screens from PubChem.
Sampled rows, rich in hits. Any-hit rate of the full collection: about 1.8%.
M5 antag: human M5 muscarinic receptor antagonists, primary screen, CHO cells, Fluo-8 calcium fluorescence; Muscarinic acetylcholine receptor M5 (Homo sapiens), P08912; CHO-hM5 cells, ACh EC80; inhibition, % at 3 µM; hit rate 0.59% among 360,000; AID 624040, 2012;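 active = inhibition above a per-plate cutoff, the mean of that plate's test compounds plus 3 SD, cut at about 27% in these data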;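 note: 0% = acetylcholine EC80 with DMSO and 100% = DMSO without agonist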
CHRM5 agonist: human M5 muscarinic receptor agonists, primary screen, CHO-K1 cells, Fluo-8 calcium fluorescence; activation, % at 3 µM; Muscarinic acetylcholine receptor M5 (Homo sapiens), P08912; hit rate 0.19% among 360,000; CHO-K1 hM5 cells; 0% DMSO wells, 100% maximal acetylcholine response;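 active = activation above the run's mean over test compounds plus 3 SD, cut at about 23% in these data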;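 note: signal is peak over basal fluorescence ratio across the kinetic read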
CHRM4 PAM: human M4 muscarinic receptor positive allosteric modulators, primary screen, CHO-K1 cells, Fluo-8 calcium fluorescence. Muscarinic acetylcholine receptor M4 (Homo sapiens), P08173. CHO-K1 hM4/Gqi5, ACh EC20; 0% = ACh EC20, 100% = maximal ACh. activation, % at 3 µM. hit rate 0.4% among 360,000;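 active = activation above its plate's cutoff, the mean activation of sample wells plus 3 SD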
Target sequence (P08173 whole entry, looked up): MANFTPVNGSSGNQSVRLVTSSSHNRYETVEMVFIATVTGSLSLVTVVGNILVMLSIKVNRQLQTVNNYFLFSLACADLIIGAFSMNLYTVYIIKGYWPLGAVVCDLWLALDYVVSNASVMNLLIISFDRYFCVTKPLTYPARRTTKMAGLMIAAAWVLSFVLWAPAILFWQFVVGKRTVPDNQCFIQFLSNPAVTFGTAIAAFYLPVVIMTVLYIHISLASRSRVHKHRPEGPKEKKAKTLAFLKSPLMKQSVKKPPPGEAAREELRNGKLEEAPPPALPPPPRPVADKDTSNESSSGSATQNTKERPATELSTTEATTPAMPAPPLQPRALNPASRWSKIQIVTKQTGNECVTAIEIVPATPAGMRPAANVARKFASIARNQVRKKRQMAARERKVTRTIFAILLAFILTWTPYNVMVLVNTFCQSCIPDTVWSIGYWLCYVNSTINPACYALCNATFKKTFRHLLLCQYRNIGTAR
M4 antag: human M4 muscarinic receptor antagonists, primary screen, CHO cells, Fluo-8 calcium fluorescence | CHO-hM4 cells, ACh EC80 | inhibition, % at 3 µM | hit rate 0.73% among 360,000 | AID 624125, 2012;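 active = inhibition above its plate's cutoff, the mean inhibition of sample wells plus 3 SD, cut at about 27% in these data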;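 note: 0% = acetylcholine EC80 with DMSO and 100% = DMSO without agonist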
M5 PAM: human M5 muscarinic receptor positive allosteric modulators, primary screen, CHO-K1 cells, Fluo-8 calcium fluorescence | hit rate 0.3% among 360,000 | CHO-K1 hM5, ACh EC20 PAM; 0% = ACh EC20, 100% = ACh EC100 | Muscarinic acetylcholine receptor M5 (Homo sapiens), P08912 | activation, % at 3 µM;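 active = activation above the run cutoff, the mean activation of all test compounds plus 3 SD, cut at about 18% in these data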
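Assay system: CHO-K1 hM5 cells / Incubation: Fluo-8 loading 80 min at 37 °C plus 30 min room temperature / Technique: Fluo-8 calcium dye fluorescence, kinetic read / Repeats: single replicate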
CHRM4 agonist: human M4 muscarinic receptor agonists, primary screen, CHO-K1 cells, Fluo-8 calcium fluorescence | AID 624127, 2012 | CHO-K1 hM4/Gqi5; vehicle 0%, full acetylcholine response 100% | activation, % at 3 µM | hit rate 0.14% among 360,000;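 active = activation above the run mean over all test wells plus 3 SD, cut at about 32% in these data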;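 note: peak over basal fluorescence ratio per well then scaled between controls; 0% = DMSO wells and 100% = acetylcholine at EC100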
An asterisk follows results filed as active.

COc1ccccc1CNC(=O)C1=CCN(S(=O)(=O)c2ccc(C)cc2)CC1 was read as M5 antag -1, CHRM5 agonist 1, CHRM4 PAM 5, M4 antag 24, M5 PAM 19* and CHRM4 agonist 2.
CCN(CC)CCC=C(c1cccs1)c1cccs1 was read as M5 antag 28*, CHRM5 agonist -10, CHRM4 PAM -16, M4 antag 47*, M5 PAM -36 and CHRM4 agonist 3.
For CC(=O)N(C1=C(Cl)C(=O)c2ccccc2C1=O)C1CCCCC1 the results were M5 antag 10, CHRM5 agonist 10, CHRM4 PAM -13, M4 antag 44*, M5 PAM 13 and CHRM4 agonist 11.
c1ccc(-c2noc(C3CCC3)n2)nc1 was read as M5 antag -10, CHRM5 agonist 5, CHRM4 PAM 1, M4 antag -7, M5 PAM 18* and CHRM4 agonist 1.
For CC1(C)CC(=O)C2=C(C1)OC(N)=C(C#N)C2c1cccs1 (stereo not given) the results were M5 antag 1, CHRM5 agonist -1, CHRM4 PAM -8, M4 antag 6, M5 PAM -6 and CHRM4 agonist 0.
Screening CCOC(=O)C1CCN(C(=O)c2ccc(C)o2)CC1 returned M5 antag 7, CHRM5 agonist 3, CHRM4 PAM 2, M4 antag 100*, M5 PAM -2 and CHRM4 agonist 0.
`Cc1cccc(-n2c(C)cc(/C=C3\C(=N)N4N=C(CC(C)C)SC4=NC3=O)c2C)c1` gave M5 antag 5, CHRM5 agonist -8, CHRM4 PAM -8, M4 antag 3, M5 PAM -6 and CHRM4 agonist 0.
`COc1ccc(C)cc1NS(=O)(=O)c1ccc(NS(=O)(=O)c2ccc(NC(C)=O)cc2)cc1` gave M5 antag 4, CHRM5 agonist -1, CHRM4 PAM 22*, M4 antag -2, M5 PAM -7 and CHRM4 agonist 0.
Cc1cccc(C)c1NC(=O)C(C)n1c(-c2ccc(=O)[nH]c2)nc2ccccc21 (stereo not given) was read as M5 antag -2, CHRM5 agonist 1, CHRM4 PAM 7, M4 antag -7, M5 PAM -1 and CHRM4 agonist 4.
Screening CN1C(=S)SC(C)(C)C1(C)NO (stereo not given) returned M5 antag -12, CHRM5 agonist -1, CHRM4 PAM 7, M4 antag -2, M5 PAM 26* and CHRM4 agonist 1.
`O=C1/C(=C\c2cccc(O)c2O)SC(=S)N1Cc1ccccc1` gave M5 antag 1, CHRM5 agonist 3, CHRM4 PAM 1, M4 antag 8, M5 PAM 1 and CHRM4 agonist 0.
`COc1ccccc1C(=O)NC(=O)COC(=O)CCOc1ccccc1C` gave M5 antag 9, CHRM5 agonist 0, CHRM4 PAM 4, M4 antag 6, M5 PAM 0 and CHRM4 agonist 0.
For COC(=O)c1ccc2nc(-c3ccc(F)cc3)c(Cc3cccc(F)c3)n2c1 the results were M5 antag 36*, CHRM5 agonist -5, CHRM4 PAM -10, M4 antag 6, M5 PAM -24 and CHRM4 agonist 4.
`CN(C)CCCn1c(=O)n(Cc2ccco2)c(=O)c2c3c(sc21)CCCCC3` gave M5 antag -9, CHRM5 agonist -3, CHRM4 PAM -7, M4 antag -1, M5 PAM 18* and CHRM4 agonist 1.
`Cc1cccc(C)c1NC(=O)c1ccc2sc([C@@H]3O[C@H](CO)[C@H](O)[C@H](O)[C@H]3O)nc2c1` gave M5 antag 1, CHRM5 agonist 0, CHRM4 PAM 2, M4 antag -2, M5 PAM -1 and CHRM4 agonist 1.
